Measured values published in ChEMBL document CHEMBL1126785, “Peptidomimetic HIV protease inhibitors: phosphate prodrugs with improved biological activities” (J Med Chem, 1993).

Legend:
[1] = target: Human immunodeficiency virus type 1 protease (Human immunodeficiency virus 1, UniProt Q72874); assay: Tested for inhibitory activity against HIV-1 protease
How it was run: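 Recombinant HIV-1 protease hydrolysing 2.5 mM synthetic octapeptide substrate H-Val-Ser-Gln-Asn-Tyr-Pro-Ile-Val-OH, with or without inhibitor. Run at 30 °C in 100 mM sodium acetate pH 5.5 with 10% glycerol, 5% ethylene glycol and 0.1% Nonidet P-40. Stopped after 30 min with 1% trifluoroacetic acid; hydrolysis quantified by HPLC.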

[2] = system: Human immunodeficiency virus 1; assay: (§1) Tested for the inhibition of p24 production in HIV-1 IIIB infected human peripheral blood mononuclear cells (PBMC); assay type: functional
How it was run: (§2)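 Human PBMC (5×10^4 cells) were infected with HIV-1 IIIB at MOI 0.003 for 90 min. They were then kept in triplicate wells with continuous compound present for 7 days; compounds came from 10 mM DMSO stocks. Supernatant p24 was measured by ELISA. IC50 and IC90 were taken from linear regression on the linear part of the dose-response curve.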

[3] = system: Human immunodeficiency virus 1; assay: as §1; assay type: functional, organism-based; how it was run: as §2

## CC[C@H](C)[C@H](NC(=O)[C@H](C(C)C)[C@@H](O)[C@H](O)[C@H](CC1CCCCC1)NC(=O)[C@H](Cc1c[nH]cn1)NC(=O)COc1cccc2ccccc12)C(=O)NCc1ccccn1
[1]
  Ki: < 1 nM
[2]
  IC90: 223 nM
[3]
  IC50: 50.2 nM
